The values that follow come from ChEMBL document CHEMBL1153953, “Synthesis and pharmacological evaluation of coumarin derivatives as cannabinoid receptor antagonists and inverse agonists” (Bioorg Med Chem, 2009).

One test deals with Cannabinoid receptor 1 (Rattus norvegicus, UniProt P20272). The test is described as follows: Displacement of [3H]CP-55940 from cannabinoid CB1 receptor in rat brain cortical membrane. The test is classed as cell membranes. In general terms: Displacement assays read how much labelled ligand stays bound in the presence of the test substance.
In test [1] the target is T1, Cannabinoid receptor 2 (Homo sapiens, UniProt P34972). The test is described as follows: Displacement of [3H]CP-55940 from human recombinant cannabinoid CB2 receptor expressed in HEK293 cells. Type of test: cell-based.
In test [2] the target is T1, Cannabinoid receptor 2. The test is described as follows: Displacement of [3H]CP-55940 from human recombinant cannabinoid CB2 receptor expressed in HEK293 cells at 10 uM. Type of test: cell-based. The essentials:
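Competition vs 0.5 nM [3H]CP55,940 using commercial HEK293 EBNA membranes expressing human CB2, 50 µg protein/well, in 50 mM Tris-HCl pH 7.4, 3 mM MgCl2, 0.1% BSA; 2.5% DMSO final; rt, 2 h, started by protein; nonspecific with 10 µM unlabeled CP55,940; GF/C filtration, scintillation counting; ≥3 experiments in duplicate.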

Test [3] concerns the target Cannabinoid receptor 1 (Rattus norvegicus) (UniProt P20272). The test is described as follows: Displacement of [3H]CP-55940 from cannabinoid CB1 receptor in rat brain cortical membrane at 10 uM. The test is classed as cell membranes. The essentials: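 Competition vs 0.5 nM [3H]CP55,940 on rat brain cortical membranes (cortex homogenized in 0.32 M sucrose, differentially centrifuged), 50 µg protein/well, in 50 mM Tris-HCl pH 7.4, 3 mM MgCl2, 0.1% BSA; 2.5% DMSO final; rt, 2 h, started by protein; nonspecific with 10 µM unlabeled CP55,940; GF/C filtration, scintillation counting; ≥3 experiments in triplicate.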

The target is the same in test [4]. The test is described as follows: Antagonist activity at cannabinoid CB1 receptor in rat brain cortical membrane assessed as effect on GTPgammaS binding at 30 uM by liquid scintillation counting relative to CP-55940. Also noted: scale not given: the % may be the effect or the level left. The test is classed as functional, cell membranes.
For test [5], the target named is Cannabinoid receptor 1 (Homo sapiens) (UniProt P21554). The test is described as follows: Inverse agonist activity at human recombinant cannabinoid CB1 receptor expressed in HEK293 cells assessed as decrease in GTPgammaS binding at 30 uM by liquid scintillation counting relative to CP-55940. The test is classed as functional, cell-based. Also noted: scale not given: the % may be the effect or the level left.

The structures appear in SMILES notation.

As a reminder, the Ki is the equilibrium dissociation constant of an inhibitor or competing ligand from its target.

T1 sequence (P34972 whole entry): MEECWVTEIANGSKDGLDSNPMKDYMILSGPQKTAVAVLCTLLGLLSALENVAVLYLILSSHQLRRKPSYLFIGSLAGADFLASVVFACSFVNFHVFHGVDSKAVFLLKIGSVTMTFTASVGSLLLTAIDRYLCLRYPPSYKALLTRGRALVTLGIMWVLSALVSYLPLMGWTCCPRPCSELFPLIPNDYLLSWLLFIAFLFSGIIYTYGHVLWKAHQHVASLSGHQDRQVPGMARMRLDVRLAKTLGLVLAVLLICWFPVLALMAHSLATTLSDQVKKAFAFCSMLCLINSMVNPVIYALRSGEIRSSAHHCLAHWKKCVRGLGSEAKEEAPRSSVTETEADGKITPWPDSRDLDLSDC
Chain of Cannabinoid receptor 1 (P20272 whole entry): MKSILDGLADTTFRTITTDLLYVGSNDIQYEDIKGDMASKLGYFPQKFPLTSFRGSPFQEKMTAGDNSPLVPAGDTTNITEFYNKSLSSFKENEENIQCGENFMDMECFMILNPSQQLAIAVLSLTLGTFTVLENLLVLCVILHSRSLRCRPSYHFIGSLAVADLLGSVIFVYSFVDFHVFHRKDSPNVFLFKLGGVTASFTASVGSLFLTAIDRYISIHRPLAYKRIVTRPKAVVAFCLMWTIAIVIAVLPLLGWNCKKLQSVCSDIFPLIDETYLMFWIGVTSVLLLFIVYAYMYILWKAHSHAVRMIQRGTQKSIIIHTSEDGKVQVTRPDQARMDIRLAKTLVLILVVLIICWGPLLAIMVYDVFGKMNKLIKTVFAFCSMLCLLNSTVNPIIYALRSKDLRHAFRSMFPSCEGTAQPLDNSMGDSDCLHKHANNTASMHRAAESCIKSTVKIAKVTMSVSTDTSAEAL
Chain of Cannabinoid receptor 1 (Rattus norvegicus) (P20272 whole entry): as above
Chain of Cannabinoid receptor 1 (Homo sapiens) (P21554 whole entry): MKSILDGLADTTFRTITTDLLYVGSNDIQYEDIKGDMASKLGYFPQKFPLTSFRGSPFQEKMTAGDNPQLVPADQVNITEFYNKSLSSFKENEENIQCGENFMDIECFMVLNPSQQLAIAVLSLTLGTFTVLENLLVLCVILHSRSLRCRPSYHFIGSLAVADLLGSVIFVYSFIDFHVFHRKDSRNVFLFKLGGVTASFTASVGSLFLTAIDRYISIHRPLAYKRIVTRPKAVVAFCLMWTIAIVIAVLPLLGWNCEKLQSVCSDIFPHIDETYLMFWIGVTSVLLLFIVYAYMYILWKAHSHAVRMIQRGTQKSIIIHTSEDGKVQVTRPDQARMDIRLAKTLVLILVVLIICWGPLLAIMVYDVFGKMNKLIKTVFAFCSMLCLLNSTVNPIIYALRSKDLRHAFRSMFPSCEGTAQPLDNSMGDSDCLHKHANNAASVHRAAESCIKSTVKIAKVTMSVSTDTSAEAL

With `O=C1C2=Cc3ccccc3OC2CC/C1=C\c1ccccc1O` (centres undefined), the Ki is 4.9 µM on Cannabinoid receptor 1 and > 10 µM on Cannabinoid receptor 2 [1]. Besides, the Activity at Cannabinoid receptor 2 [2] was determined as 37%.

In the case of `COc1ccc(Br)c2c1C=C(C(C)=O)C(C)O2` (centres undefined), the figures for the Activity (in test [3]; on Cannabinoid receptor 2 [2]) were 34% and 7%, respectively. The Ki at Cannabinoid receptor 1 and at Cannabinoid receptor 2 [1] was > 10 µM in each case.

For `O=c1oc2ccccc2cc1Cc1ccccc1`, the Activity in test [3] turned out to be 18%; at Cannabinoid receptor 2 [2], 28%. Further, the Ki on Cannabinoid receptor 1 and on Cannabinoid receptor 2 [1] was > 10 µM throughout.

Take `COc1ccc(Cc2cc3c(OC)cc(C)cc3oc2=O)cc1`: the Activity in test [4] is 13%; in test [5] it was -10%. The Ki at Cannabinoid receptor 1 amounted to 6.14 µM; on Cannabinoid receptor 2 [1], 5.81 µM.

Regarding `COc1ccccc1Cc1cc2c(C(C)C)ccc(C)c2oc1=O`, the Ki is 6.18 µM at Cannabinoid receptor 1 and 5.67 µM on Cannabinoid receptor 2 [1].

For `CC1(C)Oc2c(cccc2-c2ccccc2)C=C1C=O`, the Activity in test [3] was found to be 46%; at Cannabinoid receptor 2 [2], 3%. Further, the Ki at Cannabinoid receptor 1 was ≥ 10 µM; on Cannabinoid receptor 2 [1], > 10 µM.

For the molecule `Cc1cc2c(C(C)C)ccc(C)c2oc1=O`, the Activity in test [3] is 26%; at Cannabinoid receptor 2 [2], 0%. For the same molecule, the Ki on Cannabinoid receptor 1 and on Cannabinoid receptor 2 [1] was > 10 µM throughout.

On to `COc1cc(C)cc2oc(=O)c(Cc3ccccc3O)cc12`, for which the Ki is 1.1 µM at Cannabinoid receptor 1 and 5.24 µM on Cannabinoid receptor 2 [1].

Consider `COc1cc(C)cc2oc(=O)c(Cc3ccccc3C)cc12`, for which the Ki came to 1.17 µM on Cannabinoid receptor 1 and 2.16 µM on Cannabinoid receptor 2 [1].

As to `CCOC(=O)/C(=C/C=C/c1ccccc1)C(=O)Oc1c(C2SCCS2)ccc2c1C=CC(C)(C)O2`, the Ki at Cannabinoid receptor 1 was 1.37 µM; at Cannabinoid receptor 2 [1], > 10 µM. Also, the Activity at Cannabinoid receptor 2 [2] was determined as 22%.

Regarding `Cc1cc2cc(Cl)cc(Br)c2oc1=O`, the figures for the Activity (in test [3]; at Cannabinoid receptor 2 [2]) were 8% and 3%, respectively. Moreover, the Ki on Cannabinoid receptor 1 and on Cannabinoid receptor 2 [1] was ≥ 10 µM each time.

With `COc1cc(C)cc2oc(=O)c(Cc3ccc(C)cc3)cc12`, the inhibition constant (Ki) at Cannabinoid receptor 1 stood at 9.14 µM; at Cannabinoid receptor 2 [1], 4.76 µM.

Regarding `COc1cc(Br)cc2cc(C)c(=O)oc12`, the Activity worked out at 17% in test [3] and 9% on Cannabinoid receptor 2 [2]. Further, the Ki at Cannabinoid receptor 1 and at Cannabinoid receptor 2 [1] was > 10 µM each time.

Take `COc1ccc2oc(=O)c(C)cc2c1`: the Activity in test [3] worked out at 15%; on Cannabinoid receptor 2 [2], 7%. The Ki on Cannabinoid receptor 1 was > 10 µM; at Cannabinoid receptor 2 [1], ≥ 10 µM.

For `O=c1oc2ccc(I)cc2cc1Cc1ccccc1`, the Activity in test [3] was 31%; on Cannabinoid receptor 2 [2], 44%. Moreover, the Ki on Cannabinoid receptor 1 was > 10 µM; on Cannabinoid receptor 2 [1], ≥ 10 µM.

On to `COc1cccc2oc(=O)c(Cc3ccccc3)cc12`, for which the Ki on Cannabinoid receptor 1 was 19.1 µM; at Cannabinoid receptor 2 [1], > 10 µM. Moreover, the Activity at Cannabinoid receptor 2 [2] was determined as 28%.

`Cc1cc2cc(I)ccc2oc1=O`: the Activity in test [3] stood at 12%; on Cannabinoid receptor 2 [2], 10%. In addition, the Ki at Cannabinoid receptor 1 and at Cannabinoid receptor 2 [1] was > 10 µM each time.

As to `COc1cccc(Cc2cc3c(OC)cc(C)cc3oc2=O)c1`, the Ki at Cannabinoid receptor 1 was found to be 4.11 µM; at Cannabinoid receptor 2 [1], 3.37 µM.

Regarding `COc1cccc2cc(Cc3ccccc3)c(=O)oc12`, the Activity in test [3] was 6%; on Cannabinoid receptor 2 [2], 25%. In addition, the Ki at Cannabinoid receptor 1 and on Cannabinoid receptor 2 [1] was ≥ 10 µM each time.

`COc1ccccc1Cc1cc2c(OC)cccc2oc1=O`: the Ki on Cannabinoid receptor 1 is 9.57 µM; at Cannabinoid receptor 2 [1], 3.49 µM.

For `COc1cc(C)cc2oc(=O)c(Cc3ccccc3)cc12`, the Activity was 3% in test [4], -8% in test [5] and 45% on Cannabinoid receptor 2 [2]. Moreover, the Ki was 3.46 µM on Cannabinoid receptor 1 and ≥ 10 µM on Cannabinoid receptor 2 [1].

Take `COc1ccccc1Cc1cc2c(OC)cc(C)cc2oc1=O`: the Activity was -2% in test [4] and -16% in test [5]. Further, the values for the Ki at Cannabinoid receptor 1 and on Cannabinoid receptor 2 [1] were 0.738 µM and 1.03 µM, respectively.

With `COc1cccc2cc(C)c(=O)oc12`, the figures for the Activity (in test [3]; at Cannabinoid receptor 2 [2]) were 6% and 4%, respectively. Moreover, the Ki at Cannabinoid receptor 1 is ≥ 10 µM; at Cannabinoid receptor 2 [1] it was > 10 µM.

For the molecule `COc1ccc(Br)c2oc(=O)c(Cc3ccccc3)cc12`, the Activity in test [3] is 39%; at Cannabinoid receptor 2 [2], 29%. Moreover, the Ki at Cannabinoid receptor 1 and on Cannabinoid receptor 2 [1] was > 10 µM in each case.

Consider `Cc1ccc(C(C)C)c2cc(Cc3ccccc3)c(=O)oc12`, for which the Activity in test [4] is 19%; in test [5], -9%. Moreover, the Ki at Cannabinoid receptor 1 was 2.76 µM; at Cannabinoid receptor 2 [1] it was 4.27 µM.

Regarding `COc1ccc(Cc2cc3c(OC)cc(C)cc3oc2=O)c(OC)c1`, the results for the Ki on Cannabinoid receptor 1 and at Cannabinoid receptor 2 [1] were 6.23 µM and 2.78 µM, respectively.

On to `COc1ccccc1Cc1cc2c(OC)ccc(C)c2oc1=O`, for which the Ki is 12.3 µM on Cannabinoid receptor 1 and 3.65 µM at Cannabinoid receptor 2 [1].

With `O=c1oc2ccc3ccccc3c2cc1Cc1ccccc1`, the Activity in test [4] is 15%; in test [5], -21%; on Cannabinoid receptor 2 [2], 59%. Further, the Ki at Cannabinoid receptor 1 was 4.19 µM; at Cannabinoid receptor 2 [1], ≥ 10 µM.

In the case of `COc1ccc2oc(=O)c(Cc3ccccc3)cc2c1`, the figures for the Activity (in test [3]; on Cannabinoid receptor 2 [2]) were 8% and 37%, respectively. In addition, the Ki on Cannabinoid receptor 1 is ≥ 10 µM; on Cannabinoid receptor 2 [1], > 10 µM.

Regarding `COc1cc(C)cc2oc(=O)c(Cc3ccc(Cl)cc3)cc12`, the values for the Ki at Cannabinoid receptor 1 and on Cannabinoid receptor 2 [1] were 2.08 µM and 9.39 µM, respectively.

With `Cc1cc2c(ccc3ccccc32)oc1=O`, the Activity in test [3] is 10%; at Cannabinoid receptor 2 [2], 2%. The Ki is > 10 µM at Cannabinoid receptor 1 and ≥ 10 µM on Cannabinoid receptor 2 [1].

As for `COc1ccccc1Cc1cc2c(ccc3ccccc32)oc1=O`, the Activity in test [3] amounted to 41%. Further, the Ki at Cannabinoid receptor 1 is > 10 µM; at Cannabinoid receptor 2 [1], 2.06 µM.

As for `O=c1oc2ccc([N+](=O)[O-])cc2cc1Cc1ccccc1`, the Activity amounted to 32% in test [3] and 15% at Cannabinoid receptor 2 [2]. The Ki on Cannabinoid receptor 1 and on Cannabinoid receptor 2 [1] was > 10 µM throughout.

For the molecule `COc1ccc2cc(Cc3ccccc3)c(=O)oc2c1`, the Activity in test [3] came to 31%; at Cannabinoid receptor 2 [2] it was 33%. The Ki on Cannabinoid receptor 1 and at Cannabinoid receptor 2 [1] was > 10 µM in each case.

For `Cc1c(C(=O)NN2CCOCC2)nn(-c2ccc(Cl)cc2Cl)c1-c1ccc(I)cc1`, the Activity in test [4] was 2%; in test [5] it was -19%.

Regarding `COc1cc(C)cc2oc(=O)c(Cc3ccccc3Cl)cc12`, the results for the Ki at Cannabinoid receptor 1 and on Cannabinoid receptor 2 [1] were 0.978 µM and 1.54 µM, respectively.

For the molecule `COc1ccc2cc(C)c(=O)oc2c1`, the values for the Activity (in test [3]; on Cannabinoid receptor 2 [2]) were 1% and 2%, respectively. The Ki at Cannabinoid receptor 1 and on Cannabinoid receptor 2 [1] was ≥ 10 µM each time.
